According to PMC5914179 (Advanced functional materials, 2016):

Assays:
[1] = target: thrombin (Homo sapiens, UniProt P00734); experiment: Sensor cleavage during CaCl2-activated clotting of human plasma/serum; type: biochemical; conditions: control human plasma + CaCl2, PEG-T1Q sensor
[2] = target: recombinant human MMP9 (Homo sapiens, UniProt P14780); experiment: In vitro cleavage assay; type: biochemical; conditions: inhibitor 5 μM final, ~100 nM MMP9, PEG-M1Q 1 μM by peptide
Method in brief: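 Quenched fluorogenic PEG-peptide substrate at 1 × 10^-6 M by peptide, incubated with recombinant human MMP9 (≈100 × 10^-9 M working concentration), with or without MMP inhibitor. Fluorescence dequenching monitored over time on a microplate reader.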

recombinant human MMP9, sequence (P14780 94-707): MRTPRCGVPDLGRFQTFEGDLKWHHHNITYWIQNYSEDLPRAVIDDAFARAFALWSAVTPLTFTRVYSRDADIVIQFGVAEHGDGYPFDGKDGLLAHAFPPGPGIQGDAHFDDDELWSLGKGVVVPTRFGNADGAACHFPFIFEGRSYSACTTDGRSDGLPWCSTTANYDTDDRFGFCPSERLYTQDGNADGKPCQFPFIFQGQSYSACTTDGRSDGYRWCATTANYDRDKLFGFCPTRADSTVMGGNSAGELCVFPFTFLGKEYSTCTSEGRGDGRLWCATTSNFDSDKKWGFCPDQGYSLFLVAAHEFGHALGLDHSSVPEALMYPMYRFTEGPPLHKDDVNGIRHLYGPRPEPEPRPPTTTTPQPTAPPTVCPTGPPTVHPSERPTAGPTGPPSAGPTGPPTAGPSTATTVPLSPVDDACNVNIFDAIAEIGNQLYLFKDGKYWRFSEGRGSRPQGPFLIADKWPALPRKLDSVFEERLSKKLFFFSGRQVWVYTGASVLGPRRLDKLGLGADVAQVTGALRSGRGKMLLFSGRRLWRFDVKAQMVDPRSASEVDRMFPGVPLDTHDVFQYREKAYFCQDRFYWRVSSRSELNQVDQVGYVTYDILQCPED

effect of thrombin inhibitor on CaCl2-induced fluorescence increase of PEG-T1Q [1]	effect of MMP inhibitor on MMP9 proteolysis of PEG-M1Q [2]	SMILES
eliminated the fluorescence increase	–	CC1CNc2c(cccc2S(=O)(=O)N[C@@H](CCCNC(=N)N)C(=O)N2CC[C@@H](C)C[C@@H]2C(=O)O)C1 (some centres unmarked) [Argatroban]
–	abrogated	CNC(=O)[C@@H](NC(=O)[C@H](CC(C)C)[C@H](O)C(=O)NO)C(C)(C)C [Marimastat]
